# Measurements from PubChem BioAssay.
# Activity calls are given as the source filed them.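 How the source made its calls, unless noted: active means inhibition at or above 50% at 10 µM; inactive means inhibition below 50%.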
# What was measured:
# [1] = inhibitors of TNFa-induced NFkB p65 translocation, primary screen, imaging, HUVEC, MLSMR starter and 10KST1 sets (AID 438;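 active means inhibition above 20% together with a positive visual image hit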;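 further: compound added about 3h40 before a 20 min TNFalpha stimulation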;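 on inhibition: signal is the nuclear over cytoplasmic p65 intensity ratio per well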); details: HUVEC TNFa-induced p65 nuclear translocation; cell count: measured here: nuclei count (cytotoxicity indicator), at 2.08 µM; inhibition: at 2 µM, stronger effect = higher value, 0% TNFa-plus-vehicle, 100% no-TNFa wells
# [2] = inhibitors of mutant huntingtin aggregation, primary screen, imaging, exon1htt(103Q)mCFP cells, high-content imaging (AID 483;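 active means visual image review flags a hit and inhibition of aggregation exceeds 20%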;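 further: compound exposure lasted 3 days before fixation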;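 on nuclei count: percent of the per-plate median nuclei count of sample wells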); details: exon1htt(103Q)mCFP cell line, aggregate imaging, at 2 µM; inhibition of aggregation: stronger effect = higher value; nuclei count: measured here: cell count, toxicity
# [3] = inhibitors of E-selectin induction by TNFa, primary screen, imaging, HUVEC, immunofluorescence, MLSMR starter and 10KST1 sets (AID 487;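 active means visually confirmed hit in the image check and inhibition above 20%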;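 on inhibition: signal is fraction of cell area covered by stained E-selectin grains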;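 on nuclei count: 100% = median nuclei count of all wells on the same plate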); details: HUVEC TNFalpha-induced E-selectin immunofluorescence imaging, at 2 µM; inhibition: stronger effect = higher value; nuclei count: measured here: cell number, toxicity
# [4] = target: Voltage-gated potassium channel subunit beta-2 (Rattus norvegicus) (UniProt P62483); assay: KvBeta enzyme negative modulators, primary screen, biochemical, NADPH fluorescence (AID 622;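 active means fluorescence slope higher than the sample average by over 3 SD, cut at about -0.22 in these data, passing the limit was not always enough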;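 further: slope of raw intensity against log time taken from 70 to 1610 s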); details: recombinant KvBeta, 4-cyanobenzaldehyde reduction, at 10 µM, stronger effect = higher value
# [5] = target: Voltage-gated potassium channel subunit beta-2 (Rattus norvegicus) (UniProt P62483); assay: KvBeta positive modulators, primary screen, biochemical, NADPH fluorescence (AID 623;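 active means NADPH fluorescence slope more negative than the mean of all samples by about 3 SD, 99.7% confidence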;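 further: fluorescence intensity change per second fitted from 20 to 320 s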); details: Recombinant KvBeta, NADPH fluorescence decrease slope, 10 min; at 10 µM; stronger effect = lower value
# [6] = target: Muscarinic acetylcholine receptor M4 (Homo sapiens) (UniProt P08173); assay: compounds altering M4/GIRK thallium flux, either direction, primary screen, M4 allosteric agonist project, cell-based, HEK293 M4/GIRK, BTC-AM (AID 625;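 active means fluorescence slope after compound addition differing from the mean of all tested samples at 99.7% confidence, mostly higher but some lower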;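 further: thallium influx through GIRK channels coupled to M4 in HEK293 cells with BTC-AM dye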); details: at 10 µM, actives lie on both sides
# In short: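 Assay system: HEK293 cells with M4 receptor and GIRK channels / Controls: carbachol and DMSO controls / Schedule: 1 h dye loading, 2 min kinetic read / Technique: kinetic fluorescence with BTC-AM dye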
# [7] = inhibitors of Sendai virus-induced IRF3 signaling, primary screen, TLR/RLR signaling modifier project, cell-based, Sendai virus stimulus, luciferase, 10K MLSCN set (AID 602276); details: HEK293 RL24 IRF3 luciferase reporter, at 10 µM, stronger effect = higher value;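 further: firefly luciferase from ISG56 promoter only with Renilla not read in this screen; 0% = Sendai virus plus DMSO and 100% = medium plus DMSO without virus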
# [8] = inhibitors of poly I:C-induced TLR3 signaling, primary screen, cell-based, poly I:C stimulus, luciferase, 10K MLSCN set (AID 602277;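 active means inhibition of the reporter signal at or above 50%; inactive means inhibition below 50%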); details: HEK293-TLR3 RL24 IRF3 luciferase reporter, at 10 µM, stronger effect = higher value
# Voltage-gated potassium channel subunit beta-2 (Rattus norvegicus), sequence (P62483 whole entry, looked up): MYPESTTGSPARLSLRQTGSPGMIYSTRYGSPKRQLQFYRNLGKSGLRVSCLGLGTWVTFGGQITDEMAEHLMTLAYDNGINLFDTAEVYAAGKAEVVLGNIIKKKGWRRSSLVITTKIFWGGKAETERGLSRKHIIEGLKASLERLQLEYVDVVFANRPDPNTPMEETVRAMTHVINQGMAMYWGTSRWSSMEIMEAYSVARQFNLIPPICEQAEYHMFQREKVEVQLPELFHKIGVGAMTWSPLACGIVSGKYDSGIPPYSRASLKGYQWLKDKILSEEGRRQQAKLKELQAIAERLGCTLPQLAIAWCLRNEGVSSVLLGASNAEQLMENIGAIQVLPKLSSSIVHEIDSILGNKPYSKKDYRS
# Muscarinic acetylcholine receptor M4 (Homo sapiens), sequence (P08173 whole entry, looked up): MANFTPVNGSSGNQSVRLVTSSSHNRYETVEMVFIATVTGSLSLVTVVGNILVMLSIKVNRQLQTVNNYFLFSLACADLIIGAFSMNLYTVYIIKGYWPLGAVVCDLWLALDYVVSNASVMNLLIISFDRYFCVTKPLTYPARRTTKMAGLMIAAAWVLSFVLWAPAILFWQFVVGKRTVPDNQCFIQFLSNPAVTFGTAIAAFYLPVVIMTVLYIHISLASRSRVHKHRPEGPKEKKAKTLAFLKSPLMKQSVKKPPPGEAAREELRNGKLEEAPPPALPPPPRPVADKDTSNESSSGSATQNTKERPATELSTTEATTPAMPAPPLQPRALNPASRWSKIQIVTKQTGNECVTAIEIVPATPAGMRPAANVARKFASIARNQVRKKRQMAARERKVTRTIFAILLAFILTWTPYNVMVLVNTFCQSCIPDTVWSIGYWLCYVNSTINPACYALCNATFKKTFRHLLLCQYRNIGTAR
Structure (SMILES),cell count [1],inhibition [1],inhibition of aggregation [2],nuclei count [2],inhibition [3],nuclei count [3],fluorescence slope [4],NADPH fluorescence slope [5],fluorescence slope [6],inhibition [7],inhibition [8]
Nc1nc2ccccc2n1/N=C/c1ccc(Br)cc1,334,-2.9% (inactive),-2.4% (inactive),87.2%,12.6% (inactive),92.2%,-0.47 (inactive),-3.8e-05 (inactive),0.00585 (inactive),-55% (inactive),-127% (inactive)
COc1ccc(C(=O)N(Cc2ccco2)C(C(=O)NC2CCCC2)c2ccc(O)cc2)cc1OC (stereo not drawn),653,-2.4% (inactive),-3.3% (inactive),104%,14.6% (inactive),103%,-0.54 (inactive),-4.9e-05 (inactive),0.00452 (inactive),10.7% (inactive),12.6% (inactive)
COC(=O)c1ccc(COc2ncnc3c(Cl)cc(Cl)cc23)o1,406,-5% (inactive),25.5% (inactive),74.4%,59.9% (inactive),78.8%,-0.433 (inactive),-0.000426 (inactive),0.00494 (inactive),2.59% (inactive),1.58% (inactive)
Nc1nc(CN2CCOCC2)cs1,650,-4.8% (inactive),7.7% (inactive),104%,14.6% (inactive),113%,-0.577 (inactive),-2.3e-05 (inactive),0.00598 (inactive),15.2% (inactive),14.7% (inactive)
CC(C)c1ccc(S(=O)(=O)N2CCN(C(=O)c3cccc(F)c3)CC2)cc1,363,4.2% (inactive),17% (inactive),100%,-70.8% (inactive),118%,-0.525 (inactive),0.000166 (inactive),0.00667 (inactive),14.9% (inactive),17% (inactive)
CCN(CC)c1ccc2c(c1)CCCN2,669,6.8% (inactive),2.8% (inactive),91%,-36.1% (inactive),126%,-0.559 (inactive),3.7e-05 (inactive),0.00991 (inactive),8.33% (inactive),1.7% (inactive)
Cc1nnc(SCc2cnc(-c3ccccc3)o2)[nH]c1=O,332,-2.2% (inactive),12.4% (inactive),92.7%,-82.5% (inactive),118%,-0.591 (inactive),-1.9e-05 (inactive),0.00323 (inactive),10.2% (inactive),12.4% (inactive)
CC(CN1CCOCC1)(NS(=O)(=O)c1ccccc1)c1ccccc1 (stereo not drawn),460,-12% (inactive),10.4% (inactive),85.8%,8% (inactive),111%,-0.576 (inactive),-4.5e-06 (inactive),0.00534 (inactive),4.38% (inactive),7.26% (inactive)
Cc1cc2c(cc(C(=O)NCc3cccnc3)n2Cc2ccc(Cl)cc2)o1,672,-16.6% (inactive),-46.1% (inactive),127%,-91.9% (inactive),99.8%,-0.49 (inactive),-2.7e-06 (inactive),0.00518 (inactive),12.1% (inactive),14.8% (inactive)
COc1ccccc1-c1nnc2sc(-c3ccc(N(C)C)cc3)nn12,695,-11.2% (inactive),-34.9% (inactive),1.9%,-217% (inactive),107%,-0.517 (inactive),1.2e-05 (inactive),0.00532 (inactive),37.1% (inactive),87.1% (active)
Cc1ccc(NC(=O)c2ccc(NS(=O)(=O)c3c(C)noc3C)cc2)cc1C,319,-15.8% (inactive),-9.9% (inactive),94.1%,-49.9% (inactive),110%,-0.48 (inactive),-0.000226 (inactive),0.00475 (inactive),6.15% (inactive),9.64% (inactive)
O=C(O)C1CC(=O)N(c2ccc(Br)cc2)C1 (stereo not drawn),375,0.4% (inactive),-10.6% (inactive),107%,-49.6% (inactive),117%,-0.506 (inactive),-0.000215 (inactive),0.00384 (inactive),2.88% (inactive),10% (inactive)
Cn1c(=O)c2c(nc(SCC(=O)NCc3ccc4c(c3)OCO4)n2Cc2ccccc2)n(C)c1=O,641,-14.8% (inactive),10.5% (inactive),104%,-33% (inactive),115%,-0.473 (inactive),-3.8e-05 (inactive),0.0042 (inactive),12.6% (inactive),11.8% (inactive)
Cc1ccc(CCNC(=O)C2CCN(S(=O)(=O)c3cccc4nsnc34)CC2)cc1,644,5.2% (inactive),-9.1% (inactive),96.4%,-129% (inactive),158%,-0.461 (inactive),0.000103 (inactive),0.00736 (inactive),0.47% (inactive),-16.3% (inactive)
O=C(O)Cn1cc2c(n1)CCCC2,638,0.2% (inactive),-7.3% (inactive),104%,13.9% (inactive),114%,-0.395 (inactive),6.4e-05 (inactive),0.00644 (inactive),9.43% (inactive),8.73% (inactive)
Nn1c(CSc2nc3ccccc3o2)nnc1CSc1nc2ccccc2o1,449,-13.4% (inactive),24.5% (inactive),85.3%,29.7% (inactive),86%,-0.408 (inactive),5.7e-05 (inactive),0.00537 (inactive),9.57% (inactive),17% (inactive)
Cc1ccc(S(=O)(=O)N(CC(=O)N2CCC(C(N)=O)CC2)c2cccc(C(F)(F)F)c2)cc1,327,1% (inactive),-0.2% (inactive),112%,-15.7% (inactive),114%,-0.556 (inactive),5.5e-06 (inactive),0.00443 (inactive),25.2% (inactive),25.1% (inactive)
COc1ccc2c(=O)c3c(=O)n(Cc4ccco4)c(C(C)C)nc3oc2c1,436,-3.9% (inactive),-10.1% (inactive),91.7%,-15.2% (inactive),107%,-0.564 (inactive),-2.1e-05 (inactive),0.00474 (inactive),4.04% (inactive),9.95% (inactive)
O=C(CSc1ncnc2sc3c(c12)CCCCC3)NCc1ccco1,354,-5.1% (inactive),-11.3% (inactive),93.9%,-196% (inactive),128%,-0.472 (inactive),-1.4e-05 (inactive),0.0063 (inactive),17.7% (inactive),35.5% (inactive)
CCCCc1ccc(NC(=O)N[C@H](C(=O)O)C(C)CC)cc1 (stereo partly drawn),610,-13.3% (inactive),-22.8% (inactive),109%,-22.1% (inactive),118%,-0.446 (inactive),-3.7e-05 (inactive),0.00522 (inactive),4.79% (inactive),14.4% (inactive)
O=C1c2cccnc2C(O)N1Cc1ccc(F)cc1 (stereo not drawn),375,1.1% (inactive),13.7% (inactive),118%,-11.7% (inactive),116%,-0.354 (inactive),-8.5e-05 (inactive),0.00468 (inactive),10.8% (inactive),17.7% (inactive)
CC(C)C1N=C2c3ccccc3N=C(SCC(=O)NCCc3ccc(S(N)(=O)=O)cc3)N2C1=O (stereo not drawn),566,-3.4% (inactive),7.3% (inactive),60.1%,-121% (inactive),110%,-0.598 (inactive),-3.3e-05 (inactive),0.00596 (inactive),22% (inactive),22% (inactive)
CCOC(=O)CNC(=O)CSc1ncnc2c1cnn2-c1ccccc1,564,-9.2% (inactive),-10.3% (inactive),113%,-69.6% (inactive),118%,-0.562 (inactive),3.9e-05 (inactive),0.00493 (inactive),7.97% (inactive),8.26% (inactive)
COc1cc(OC)cc(-c2nnc(Nc3nc4c(F)cccc4s3)o2)c1,345,-3.8% (inactive),12% (inactive),84.3%,28.3% (inactive),92.1%,-0.336 (inactive),7e-05 (inactive),0.0196 (active),17.6% (inactive),12.9% (inactive)
Cc1cc(NC(=O)c2ccc3nc(-c4ccccc4)c(-c4ccccc4)nc3c2)no1,536,-0.9% (inactive),-14.8% (inactive),102%,-66.9% (inactive),106%,-0.463 (inactive),-2.8e-05 (inactive),0.00551 (inactive),-16% (inactive),-16.7% (inactive)
COc1ccc(-c2coc3c(CN4CCCCC4)c(O)c(CN4CCCCC4)c(O)c3c2=O)cc1,367,-17% (inactive),8.6% (inactive),85.4%,-63.6% (inactive),103%,-0.566 (inactive),-2.2e-05 (inactive),0.00504 (inactive),5.54% (inactive),32.3% (inactive)
CC(NC(=O)OCc1ccccc1)C(=O)N1CC(O)CC1C(=O)O (stereo not drawn),280,0.9% (inactive),2.6% (inactive),79.3%,26.8% (inactive),85.4%,-0.562 (inactive),-1.6e-05 (inactive),0.00618 (inactive),16.9% (inactive),22.2% (inactive)
CCOC(=O)c1ccc(-c2c(C(=O)OCC)oc3cc(O)c(CC)cc3c2=O)o1,676,6.9% (inactive),10.3% (inactive),104%,-22.1% (inactive),100%,-0.602 (inactive),-2.5e-05 (inactive),0.00385 (inactive),15.3% (inactive),7.61% (inactive)
